ChEMBL document CHEMBL1149102, “De novo design, synthesis, and pharmacology of alpha-melanocyte stimulating hormone analogues derived from somatostatin by a hybrid approach” (J Med Chem, 2004)
pEC50: −log10 of the molar value. Values belong to the compound of their own block, whether it stands above or below them.

How the values were obtained:
[1] = test system: melanocyte-stimulating hormone receptor (Rana pipiens); experiment: Maximum agonist response for frog skin melanocortin 1 receptor (MC1R); No activity up to 10^-5M
Melanocortin receptor 4 [2] = target: T1, Melanocortin receptor 4 (Mus musculus, UniProt P56450); experiment: Effective concentration for maximum agonist response towards mouse melanocortin 4 receptor (MC4R); No activity up to 10^-5 M; format: functional
Method in brief: (§1)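 Cells stably expressing wild-type mouse (MC3R: rat) melanocortin receptor, transfected with 4 μg CRE/β-galactosidase reporter; 5000–15 000 cells plated, incubated overnight. At 48 h post-transfection, stimulated 6 h in DMEM with 0.1 mg/mL BSA and 0.1 mM IBMX; forskolin 10^-4 M reference.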

Melanocortin receptor 5 [3] = target: T2, Melanocortin receptor 5 (Mus musculus, UniProt P41149); experiment: Maximum agonist response for mouse melanocortin 5 receptor (MC5R); format: functional
Method in brief: as §1

[4] = target: T3, Melanocyte-stimulating hormone receptor (Mus musculus, UniProt Q01727); experiment: Maximal agonist response of mouse melanocortin 1 receptor (MC1R); format: functional
Method in brief: as §1

Melanocortin receptor 3 [5] = target: T4, Melanocortin receptor 3 (Rattus norvegicus, UniProt P32244); experiment: Maximal agonist response at rat melanocortin 3 receptor (MC3R); format: functional
Method in brief: as §1

[6] = test system: Melanocortin receptor 1 (Rana pipiens); experiment: Inhibition of 1 nM alpha melanocortin stimulating hormone (MSH) from frog skin; antagonist
Melanocortin receptor 5 [7] = target: T2, Melanocortin receptor 5; experiment: Effective concentration for maximum agonist response towards mouse melanocortin 5 receptor (MC5R); No activity up to 10^-5 M; format: functional
Method in brief: as §1

[8] = target: T3, Melanocyte-stimulating hormone receptor; experiment: Effective concentration for maximum agonist response towards mouse melanocortin 1 receptor (MC1R); No activity up to 10^-5 M; format: functional
Method in brief: as §1

Melanocortin receptor 3 [9] = target: T4, Melanocortin receptor 3; experiment: Effective concentration for maximum agonist response towards rat melanocortin 3 receptor (MC3R); No activity up to 10e-5 M; format: functional
Method in brief: as §1

[10] = test system: melanocyte-stimulating hormone receptor (Rana pipiens); experiment: Inhibition of 1 nM alpha melanocortin stimulating hormone from frog skin; No activity up to 10^-5 M.
Melanocortin receptor 4 [11] = target: T1, Melanocortin receptor 4; experiment: Effective concentration for maximum agonist response towards mouse melanocortin 4 receptor; format: functional
Method in brief: as §1

T1 sequence (P56450 whole entry): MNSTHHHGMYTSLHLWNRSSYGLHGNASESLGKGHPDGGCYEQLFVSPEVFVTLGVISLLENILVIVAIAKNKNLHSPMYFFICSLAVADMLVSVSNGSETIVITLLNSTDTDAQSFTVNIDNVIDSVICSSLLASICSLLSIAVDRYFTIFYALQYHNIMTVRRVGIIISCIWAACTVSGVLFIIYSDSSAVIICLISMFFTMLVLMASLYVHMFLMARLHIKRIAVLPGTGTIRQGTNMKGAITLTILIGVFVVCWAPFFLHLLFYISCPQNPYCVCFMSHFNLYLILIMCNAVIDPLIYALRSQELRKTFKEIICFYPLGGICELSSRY
T2 sequence (P41149 whole entry): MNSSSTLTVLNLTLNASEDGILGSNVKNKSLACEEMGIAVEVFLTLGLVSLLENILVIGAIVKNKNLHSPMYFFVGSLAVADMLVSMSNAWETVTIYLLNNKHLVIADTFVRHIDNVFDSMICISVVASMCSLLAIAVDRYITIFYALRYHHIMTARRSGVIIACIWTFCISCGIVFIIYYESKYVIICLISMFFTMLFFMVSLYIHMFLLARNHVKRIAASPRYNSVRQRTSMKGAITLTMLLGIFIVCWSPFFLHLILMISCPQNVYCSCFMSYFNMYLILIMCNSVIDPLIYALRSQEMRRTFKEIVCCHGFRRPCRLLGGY
T3 sequence (Q01727 whole entry): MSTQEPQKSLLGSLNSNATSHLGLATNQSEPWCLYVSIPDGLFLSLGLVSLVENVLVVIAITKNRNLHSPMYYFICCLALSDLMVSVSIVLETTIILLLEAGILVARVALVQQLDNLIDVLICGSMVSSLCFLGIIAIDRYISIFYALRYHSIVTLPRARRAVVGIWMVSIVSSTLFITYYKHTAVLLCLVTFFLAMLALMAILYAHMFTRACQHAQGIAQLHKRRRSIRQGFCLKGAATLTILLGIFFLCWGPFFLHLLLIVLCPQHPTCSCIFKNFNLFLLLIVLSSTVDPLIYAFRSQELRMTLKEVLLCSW
T4 sequence (P32244 whole entry): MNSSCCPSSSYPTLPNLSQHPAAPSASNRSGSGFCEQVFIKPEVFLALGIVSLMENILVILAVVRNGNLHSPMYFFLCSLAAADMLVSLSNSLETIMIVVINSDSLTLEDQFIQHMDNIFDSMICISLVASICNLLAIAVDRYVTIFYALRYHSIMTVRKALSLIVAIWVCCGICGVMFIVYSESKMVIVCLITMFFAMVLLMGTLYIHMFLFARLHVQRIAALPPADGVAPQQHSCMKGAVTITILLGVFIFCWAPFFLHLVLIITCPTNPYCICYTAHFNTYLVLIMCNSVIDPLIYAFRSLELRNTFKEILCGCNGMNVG

EC50 (Melanocortin receptor 4 [2]): Not Active
pEC50 (Melanocortin receptor 5 [3]): 7.34
pEC50 [4]: 6.31
pEC50 (Melanocortin receptor 3 [5]): 7.23
IC50 [6]: Antagonist
EC50 [1]: Not Active
Structure (SMILES): C[C@@H](O)[C@H](NC(=O)[C@H]1CSSC(C)(C)[C@H](NC(=O)[C@H](N)Cc2ccccc2)C(=O)N[C@@H](Cc2c[nH]cn2)C(=O)N[C@@H](Cc2ccccc2)C(=O)N[C@@H](CCCN)C(=O)N[C@H](Cc2c[nH]c3ccccc23)C(=O)N1)C(N)=O

pEC50 (Melanocortin receptor 4 [11]): 9.70
pEC50 (Melanocortin receptor 5 [3]): 10.00
pEC50 [4]: 9.64
pEC50 (Melanocortin receptor 3 [5]): 9.64
IC50 [10]: Not Active
Structure (SMILES): C[C@@H](O)[C@H](NC(=O)[C@H]1CSSC[C@H](NC(=O)[C@H](N)Cc2ccccc2)C(=O)N[C@H](Cc2cnc[nH]2)C(=O)N[C@H](Cc2ccccc2)C(=O)N[C@@H](CCCNC(=N)N)C(=O)N[C@H](Cc2c[nH]c3ccccc23)C(=O)N1)C(N)=O

pEC50 (Melanocortin receptor 4 [11]): 9.17
pEC50 (Melanocortin receptor 5 [3]): 9.96
pEC50 [4]: 9.43
pEC50 (Melanocortin receptor 3 [5]): 8.14
Structure (SMILES): C[C@H](O)[C@@H](NC(=O)[C@H]1CSSC[C@H](NC(=O)[C@H](N)Cc2ccccc2)C(=O)N[C@@H](Cc2cnc[nH]2)C(=O)N[C@@H](Cc2ccc(Cl)cc2)C(=O)N[C@@H](CCCNC(=N)N)C(=O)N[C@H](Cc2c[nH]c3ccccc23)C(=O)N1)C(N)=O

pEC50 (Melanocortin receptor 4 [11]): 7.29
pEC50 (Melanocortin receptor 5 [3]): 8.66
pEC50 [4]: 8.29
Structure (SMILES): C[C@@H](O)[C@H](NC(=O)[C@@H]1CCSSC[C@H](NC(=O)[C@H](N)Cc2ccccc2)C(=O)N[C@@H](Cc2cnc[nH]2)C(=O)N[C@H](Cc2ccccc2)C(=O)N[C@@H](CCCNC(=N)N)C(=O)N[C@@H](Cc2c[nH]c3ccccc23)C(=O)N1)C(N)=O

pEC50 (Melanocortin receptor 3 [5]): 7.12
Structure (SMILES): C[C@@H](O)[C@H](NC(=O)[C@H]1CCSSC[C@H](NC(=O)[C@@H](N)Cc2ccccc2)C(=O)N[C@@H](Cc2cnc[nH]2)C(=O)N[C@H](Cc2ccccc2)C(=O)N[C@@H](CCCNC(=N)N)C(=O)N[C@H](Cc2c[nH]c3ccccc23)C(=O)N1)C(N)=O

EC50 [1]: Not Active
Structure (SMILES): C[C@@H](O)[C@H](NC(=O)[C@@H]1NC(=O)[C@H](Cc2c[nH]c3ccccc23)NC(=O)[C@H](CCCN=C(N)N)NC(=O)[C@H](Cc2c[nH]c3ccccc23)NC(=O)[C@H](Cc2ccccc2)NC(=O)[C@@H](NC(=O)[C@H](N)Cc2ccccc2)CSSC1(C)C)C(N)=O

pEC50 (Melanocortin receptor 4 [11]): 7.70
pEC50 (Melanocortin receptor 5 [3]): 9.85
pEC50 [4]: 8.16
Structure (SMILES): C[C@@H](O)[C@H](NC(=O)[C@H]1NC(=O)[C@H](Cc2c[nH]c3ccccc23)NC(=O)[C@H](CCCNC(=N)N)NC(=O)[C@@H](Cc2ccccc2)NC(=O)[C@H](Cc2cnc[nH]2)NC(=O)[C@@H](NC(=O)[C@H](N)Cc2ccccc2)CSSC1(C)C)C(N)=O

IC50 [10]: Not Active
Structure (SMILES): C[C@@H](O)[C@H](NC(=O)[C@H]1NC(=O)[C@H](Cc2c[nH]c3ccccc23)NC(=O)[C@H](CCCN=C(N)N)NC(=O)[C@@H](Cc2ccccc2)NC(=O)[C@H](Cc2c[nH]cn2)NC(=O)[C@@H](NC(=O)[C@H](N)Cc2ccccc2)CSSC1(C)C)C(N)=O

pEC50 (Melanocortin receptor 3 [5]): 7.19
Structure (SMILES): C[C@@H](O)[C@H](NC(=O)[C@@H]1NC(=O)[C@@H](Cc2c[nH]c3ccccc23)NC(=O)[C@H](CCCNC(=N)N)NC(=O)[C@@H](Cc2ccccc2)NC(=O)[C@@H](Cc2cnc[nH]2)NC(=O)[C@@H](NC(=O)[C@H](N)Cc2ccccc2)CSSC1(C)C)C(N)=O

pEC50 (Melanocortin receptor 4 [11]): 9.42
pEC50 (Melanocortin receptor 5 [3]): 10.13
pEC50 [4]: 10.33
Structure (SMILES): C[C@@H](O)[C@H](NC(=O)[C@@H]1CCCCNC(=O)C[C@H](NC(=O)[C@H](N)Cc2ccccc2)C(=O)N[C@@H](Cc2cnc[nH]2)C(=O)N[C@H](Cc2ccccc2)C(=O)N[C@@H](CCCNC(=N)N)C(=O)N[C@@H](Cc2c[nH]c3ccccc23)C(=O)N1)C(N)=O

pEC50 (Melanocortin receptor 3 [5]): 9.64
Structure (SMILES): C[C@@H](O)[C@H](NC(=O)[C@H]1CCCCNC(=O)C[C@H](NC(=O)[C@@H](N)Cc2ccccc2)C(=O)N[C@@H](Cc2cnc[nH]2)C(=O)N[C@H](Cc2ccccc2)C(=O)N[C@@H](CCCNC(=N)N)C(=O)N[C@H](Cc2c[nH]c3ccccc23)C(=O)N1)C(N)=O

EC50 [1]: Not Active
Structure (SMILES): C[C@@H](O)[C@H](NC(=O)[C@H]1NC(=O)[C@H](Cc2c[nH]c3ccccc23)NC(=O)[C@H](CCCN=C(N)N)NC(=O)[C@@H](Cc2c[nH]c3ccccc23)NC(=O)[C@H](Cc2ccccc2)NC(=O)[C@@H](NC(=O)[C@H](N)Cc2ccccc2)CSSC1(C)C)C(N)=O

Continued, compound first:

Structure (SMILES): C[C@@H](O)[C@H](NC(=O)[C@H]1NC(=O)[C@H](Cc2c[nH]c3ccccc23)NC(=O)[C@H](CCCN=C(N)N)NC(=O)[C@@H](Cc2c[nH]c3ccccc23)NC(=O)[C@H](Cc2ccc(O)cc2)NC(=O)[C@@H](NC(=O)[C@H](N)Cc2ccccc2)CSSC1(C)C)C(N)=O
EC50 [1]: Not Active

Structure (SMILES): C[C@H](O)[C@@H](NC(=O)[C@H]1CSSC[C@H](NC(=O)[C@@H](N)Cc2ccccc2)C(=O)N[C@@H](Cc2c[nH]cn2)C(=O)N2Cc3ccccc3C[C@H]2C(=O)N[C@@H](CCCN=C(N)N)C(=O)N[C@H](Cc2c[nH]c3ccccc23)C(=O)N1)C(N)=O
EC50 (Melanocortin receptor 4 [2]): Not Active
EC50 (Melanocortin receptor 5 [7]): Not Active
EC50 [8]: Not Active
EC50 (Melanocortin receptor 3 [9]): Not Active
EC50 [1]: Not Active

Structure (SMILES): C[C@@H](O)[C@H](NC(=O)[C@H]1NC(=O)[C@H]([C@@H](C)O)NC(=O)[C@H](CCCN=C(N)N)NC(=O)[C@@H](Cc2ccccc2)NC(=O)[C@H](Cc2ccccc2)NC(=O)[C@@H](NC(=O)[C@H](N)Cc2ccccc2)CSSC1(C)C)C(N)=O
EC50 [1]: Not Active
IC50 [10]: Not Active

Structure (SMILES): C[C@@H](O)[C@H](NC(=O)[C@H]1NC(=O)[C@H]([C@@H](C)O)NC(=O)[C@H](CCCN=C(N)N)NC(=O)[C@@H](Cc2c[nH]c3ccccc23)NC(=O)[C@H](Cc2ccc(I)cc2)NC(=O)[C@@H](NC(=O)[C@H](N)Cc2ccccc2)CSSC1(C)C)C(N)=O
EC50 [1]: Not Active

Structure (SMILES): C[C@@H](O)[C@H](NC(=O)[C@@H]1CSSC[C@H](NC(=O)[C@H](N)Cc2ccccc2)C(=O)N[C@@H](Cc2c[nH]cn2)C(=O)N[C@@H](Cc2ccc(I)cc2)C(=O)N[C@@H](CCCN=C(N)N)C(=O)N[C@H](Cc2c[nH]c3ccccc23)C(=O)N1)C(N)=O
EC50 [1]: Not Active
IC50 [10]: Not Active

Structure (SMILES): C[C@@H](O)[C@H](NC(=O)[C@H]1NC(=O)[C@H](CO)NC(=O)[C@H](CCCN=C(N)N)NC(=O)[C@@H](Cc2c[nH]c3ccccc23)NC(=O)[C@H](Cc2ccc(O)cc2)NC(=O)[C@@H](NC(=O)[C@H](N)Cc2ccccc2)CSSC1(C)C)C(N)=O
EC50 [1]: Not Active

Structure (SMILES): C[C@@H](O)[C@H](NC(=O)[C@@H]1CSSC[C@H](NC(=O)[C@H](N)Cc2ccccc2)C(=O)N[C@@H](Cc2c[nH]cn2)C(=O)N[C@@H](Cc2cccc3ccccc23)C(=O)N[C@@H](CCCN=C(N)N)C(=O)N[C@H](Cc2c[nH]c3ccccc23)C(=O)N1)C(N)=O
IC50 [10]: Not Active

Structure (SMILES): C[C@@H](O)[C@H](NC(=O)[C@@H]1CSSC[C@H](NC(=O)[C@H](N)Cc2ccccc2)C(=O)N[C@@H](Cc2c[nH]cn2)C(=O)N[C@H](Cc2ccc(Cl)cc2)C(=O)N[C@@H](CCCN=C(N)N)C(=O)N[C@@H](Cc2c[nH]c3ccccc23)C(=O)N1)C(N)=O
IC50 [10]: Not Active

Structure (SMILES): C[C@@H](O)[C@H](NC(=O)[C@@H]1CCSSC[C@H](NC(=O)[C@H](N)Cc2ccccc2)C(=O)N[C@@H](Cc2c[nH]cn2)C(=O)N[C@H](Cc2ccccc2)C(=O)N[C@@H](CCCN=C(N)N)C(=O)N[C@@H](Cc2c[nH]c3ccccc23)C(=O)N1)C(N)=O
IC50 [10]: Not Active

Structure (SMILES): C[C@@H](O)[C@H](NC(=O)[C@@H]1CSSC[C@@H](NC(=O)[C@H](N)Cc2ccccc2)C(=O)N[C@@H](Cc2c[nH]cn2)C(=O)N[C@@H](Cc2ccc3ccccc3c2)C(=O)N[C@@H](CCCN=C(N)N)C(=O)N[C@H](Cc2c[nH]c3ccccc23)C(=O)N1)C(N)=O
EC50 [1]: Not Active
IC50 [10]: Not Active

Structure (SMILES): C[C@@H](O)[C@H](NC(=O)[C@H]1CSSC[C@H](NC(=O)[C@@H](N)Cc2ccccc2)C(=O)N[C@@H](Cc2c[nH]cn2)C(=O)N[C@H](Cc2ccccc2)C(=O)N[C@@H](CCCN=C(N)N)C(=O)N[C@H](Cc2c[nH]c3ccccc23)C(=O)N1)C(N)=O
IC50 [10]: Not Active

Structure (SMILES): C[C@@H](O)[C@H](NC(=O)[C@H]1CSSC[C@H](NC(=O)[C@H](N)Cc2ccccc2)C(=O)N[C@@H](Cc2c[nH]cn2)C(=O)N[C@@H](Cc2ccccc2)C(=O)N[C@@H](CCCN=C(N)N)C(=O)N[C@H](Cc2c[nH]c3ccccc23)C(=O)N1)C(N)=O
pEC50 (Melanocortin receptor 4 [11]): 8.85
pEC50 (Melanocortin receptor 5 [3]): 9.92
pEC50 [4]: 8.82
pEC50 (Melanocortin receptor 3 [5]): 8.52
IC50 [10]: Not Active

Structure (SMILES): C[C@@H](O)[C@H](NC(=O)[C@@H]1CSSC[C@H](NC(=O)[C@H](N)Cc2ccccc2)C(=O)N[C@@H](Cc2c[nH]cn2)C(=O)N[C@@H](Cc2ccc(F)cc2)C(=O)N[C@@H](CCCN=C(N)N)C(=O)N[C@H](Cc2c[nH]c3ccccc23)C(=O)N1)C(N)=O
IC50 [10]: Not Active

Structure (SMILES): C[C@@H](O)[C@H](NC(=O)[C@@H]1CCCCNC(=O)C[C@H](NC(=O)[C@H](N)Cc2ccccc2)C(=O)N[C@@H](Cc2c[nH]cn2)C(=O)N[C@H](Cc2ccccc2)C(=O)N[C@@H](CCCN=C(N)N)C(=O)N[C@@H](Cc2c[nH]c3ccccc23)C(=O)N1)C(N)=O
IC50 [10]: Not Active
